The results in this text go back to ChEMBL document CHEMBL4513216, “Probing the Open Global Health Chemical Diversity Library for Multistage-Active Starting Points for Next-Generation Antimalarials” (ACS Infect Dis, 2020).

This data set is described as follows: Toxicity liver stage against HepG2, at 10uM. Format: cell-based. Details: test concentration 10 uM, cell line HepG2-A16-CD81EGFP. The following applies: human, HepG2-A16-CD81EGFP cells; read-out: INHIBITION
A digest of the protocol:
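Uninfected HepG2-A16-CD81EGFP cells, 3 × 10^3 per well, 1536-well, plated on prespotted compound at 10 μM final, parasite-free screening media added to match infected plates; puromycin 10 μM positive, DMSO 0.5% negative; run in parallel with 48 h PbLuc assay at 37 °C, 5% CO2; viability by CellTiter-Glo luminescence, normalized to controls.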
On to `CCCc1nnc([C@H]2CCN(Cc3ncc[nH]3)C2)o1`, for which the cytotoxicity at 10 µM was -1.63%.

`COCCCN(Cc1cc(O)nc2ccccc12)C(=O)NC(C)C`: the cytotoxicity at 10 µM worked out at 0.829%.

Regarding `Cc1cc(C)n(Cc2ccc(-c3noc(C(=O)NCCCO)n3)cc2)n1`, the cytotoxicity at 10 µM is -1.49%.

For the molecule `COC[C@]12COC[C@H]1CN(S(=O)(=O)c1cccnc1)C2`, the cytotoxicity at 10 µM was -0.975%.

Regarding `CCN1C(=O)CC(c2cnn(C)c2)C12CCN(C(=O)C1CC=CC1)CC2` (configuration not stated), the cytotoxicity at 10 µM was 5.13%.

For the molecule `CC(C)N1c2sc(-c3ccccc3)nc2CC1C(=O)NCCCO` (configuration not stated), the cytotoxicity at 10 µM stood at 7.8%.

With `O=C(C1CC1)N1CC[C@H]2C(=O)N(c3ccsc3)CCO[C@H]2C1`, the cytotoxicity at 10 µM was 9.85%.

Take `COc1cccc(CN2CCCCCC2c2cccs2)c1O` (configuration not stated): the cytotoxicity at 10 µM is 11.4%.

In the case of `Cc1ccccc1OCn1ccc(C(=O)NCCN2CCOCC2)n1`, the cytotoxicity at 10 µM amounted to 8.02%.

In the case of `O=C(COc1ccc2c(c1)CCC2)NCc1ccco1`, the cytotoxicity at 10 µM came to 2.98%.

In the case of `CS(=O)(=O)N1CCN(C(=O)c2cc(-c3cccs3)cs2)CC1`, the cytotoxicity at 10 µM amounted to 1.8%.

For `Cc1cc(C(F)(F)F)nn1CC(C)C(=O)Nc1ccncc1` (configuration not stated), the cytotoxicity at 10 µM was -2.13%.

With `O=C(O)c1ccccc1-c1ccc(CN2CCC(CO)C2)cn1` (configuration not stated), the cytotoxicity at 10 µM is -1.79%.

With `CS(=O)(=O)N1CCC(Cc2cnc(Br)cn2)CC1`, the cytotoxicity at 10 µM is 13.4%.

For the molecule `O=C(CC1CCN(CCc2ccccc2)CC1)N1CCCOCC1`, the cytotoxicity at 10 µM is -2.38%.

Consider `CC(=O)Nc1cc(F)c(S(=O)(=O)N(C)CC2CCC2)c(F)c1`, for which the cytotoxicity at 10 µM was -54.4%.

In the case of `CC(OCC1CC1)C(=O)N1CCCN(c2nc3ccccc3[nH]2)CC1` (configuration not stated), the cytotoxicity at 10 µM was -0.657%.

Consider `CC(C)OCCN1CCC(Nc2nccnc2C#N)CC1`, for which the cytotoxicity at 10 µM amounted to 2.72%.

With `COC(=O)c1ccc(Cn2cccc(C(F)(F)F)c2=O)c(OC)c1`, the cytotoxicity at 10 µM is 8.55%.

As for `CCN(C)S(=O)(=O)c1ccc(Cl)cc1C#N`, the cytotoxicity at 10 µM was -36.9%.

As to `O=C1CC(N(C(=O)c2ccc(-n3cccc3)cc2)C2CC2)C(=O)N1` (configuration not stated), the cytotoxicity at 10 µM is -1.67%.

As to `CC(CNC(=O)N1CCN(Cc2ccon2)CC1)Cc1cccs1` (configuration not stated), the cytotoxicity at 10 µM is -1.26%.

With `Cc1nnc(CN(C)S(=O)(=O)c2ccc(Br)cc2Cl)n1C`, the cytotoxicity at 10 µM came to 12.6%.

Take `COc1cccc(OCC(=O)N(C)c2cccnc2N(C)C)c1`: the cytotoxicity at 10 µM worked out at 0.102%.

Turning to `Cc1nn(C)c(C)c1NC(=O)CN1CCc2c(nc(C3CC3)n2C)C1`, the cytotoxicity at 10 µM is -5.31%.

With `CCOc1nnc(CN(C)C2CCCN(c3cccnn3)C2)s1` (configuration not stated), the cytotoxicity at 10 µM was -17.3%.

With `CO[C@@H]1CO[C@@]2(CCCN(C(=O)N3CCCC3)C2)C1`, the cytotoxicity at 10 µM is -98.6%.

Turning to `COC[C@@H]1CCC[C@@]12CN(C(=O)C1CCOCC1)CCO2`, the cytotoxicity at 10 µM was -111%.

As to `Fc1cccc(-n2cc(CN3CCCCC3CCn3ccnc3)cn2)c1` (configuration not stated), the cytotoxicity at 10 µM was -8.55%.

`CCOc1cc(CNCc2ncc[nH]2)c(Cl)cc1OC(C)C`: the cytotoxicity at 10 µM is 5.45%.

In the case of `COc1coc(CN2CCCC3(CCC(=O)N(CC4CC4)C3)C2)cc1=O` (configuration not stated), the cytotoxicity at 10 µM was -34.4%.

`Cc1ncccc1OC1(C(=O)NCCc2ccccn2)CCNCC1`: the cytotoxicity at 10 µM is 1.83%.

For `CCc1cc(NCCNc2ccncc2C)n2nc(C)c(C)c2n1`, the cytotoxicity at 10 µM stood at 3.29%.

With `COc1ccc(CN2CCSCC2)c(OC)c1`, the cytotoxicity at 10 µM was 7.94%.

`Cc1cc(CC(C)NC2CCN(CC(C)C)CC2)[nH]n1` (configuration not stated): the cytotoxicity at 10 µM was -8.32%.

Regarding `CCCN1CCCn2nc(CNC(=O)C3CCOC3)cc2C1` (configuration not stated), the cytotoxicity at 10 µM is 0.237%.

Regarding `CCc1nc2c(c(NCc3nc(-c4cccnc4)no3)n1)CCNCC2`, the cytotoxicity at 10 µM was found to be 5.85%.

On to `CC(C)OCCCNC(=O)C1CCC(=O)N(C2CCCC2)C1` (configuration not stated), for which the cytotoxicity at 10 µM was -5.92%.

In the case of `c1coc(-c2nc(CNC3CCC4(CCNCC4)CC3)no2)c1`, the cytotoxicity at 10 µM was -15.8%.

`CC(O)CN1CC2(CCC1=O)CCN(Cc1cc(F)ccc1Cl)CC2` (configuration not stated): the cytotoxicity at 10 µM was 6.89%.

As to `Cc1nc(CCN(C)C(=O)CN2CCCCCC2)no1`, the cytotoxicity at 10 µM was found to be 5.33%.

For the molecule `COc1cccc(-n2cc(CN(C)C(=O)c3cnc(O)cn3)cn2)c1`, the cytotoxicity at 10 µM is -14.7%.

As to `Cc1cccc(-c2nc(C)nn2CC(=O)NC(C)C2CC2)c1` (configuration not stated), the cytotoxicity at 10 µM was -0.502%.

As for `CCc1nccn1C1CCCN(C(=O)c2ccc(-n3ccnc3)cc2)C1` (configuration not stated), the cytotoxicity at 10 µM is -10.8%.

In the case of `CC1CCCN(Cc2ccc(OCc3nccn3C)cc2)C1` (configuration not stated), the cytotoxicity at 10 µM was -11.8%.

`Cc1cccc(CNC(=O)CCc2c(C)nc3cc(O)nn3c2C)n1`: the cytotoxicity at 10 µM was -4.03%.

Turning to `Cc1cc(CN2CCC(N(C)Cc3noc(C4CC4)n3)C2)no1` (configuration not stated), the cytotoxicity at 10 µM came to 5.35%.

Consider `Cc1csc(CNC(=O)N2CCN(Cc3ccco3)CC2)n1`, for which the cytotoxicity at 10 µM was determined as 0.702%.

`Cc1nccc(-c2cccc(NCC(=O)N3CCOCC3)c2)n1`: the cytotoxicity at 10 µM is -0.269%.

For `CN(Cc1cccc(O)c1)C(=O)Nc1cccnc1N1CCCC1`, the cytotoxicity at 10 µM is -0.565%.

Take `O=C1COc2cc(C(=O)NS(=O)(=O)c3ccc(F)cc3F)ccc2N1`: the cytotoxicity at 10 µM was -6.21%.

With `COc1ncccc1C(=O)NC1CCOc2ccccc21` (configuration not stated), the cytotoxicity at 10 µM was -6.25%.

For the molecule `Cc1ccc(CNCC2CNc3cc(C)nn3C2)cn1` (configuration not stated), the cytotoxicity at 10 µM is -7.07%.

With `Cc1ccc(NC2CCN(C(=O)CCOCC(F)(F)F)CC2)nn1`, the cytotoxicity at 10 µM was -2.78%.

On to `CN1CCCN(C(=O)NCCOc2ccc3c(c2)OCO3)CC1`, for which the cytotoxicity at 10 µM was -17.5%.

As for `CC(=O)N1CCN(CC(C)(O)c2cccc(C(F)(F)F)c2)CC1` (configuration not stated), the cytotoxicity at 10 µM is -14.6%.

For `COc1ccccc1CC(=O)NS(C)(=O)=O`, the cytotoxicity at 10 µM is -7.31%.

With `O=C(O)c1cc(NS(=O)(=O)c2cccc(Cl)c2F)ccc1Cl`, the cytotoxicity at 10 µM was -4.92%.

In the case of `CCn1nc2c(cc1=O)CN(Cc1nc(CCOC)no1)CC2`, the cytotoxicity at 10 µM is -9.24%.

`COc1cc(CNCc2c(C(C)C)nn(C)c2N(C)C)ccn1`: the cytotoxicity at 10 µM stood at 0.504%.

In the case of `Cn1nc2c(cc1=O)CN(Cc1nnc(C3CC3)o1)CC2`, the cytotoxicity at 10 µM was 4.28%.

With `CCc1ccc(NC(=O)N2Cc3c(CN(C)C)nn(C)c3C2)cc1`, the cytotoxicity at 10 µM is 5.62%.

As to `COc1cc(N2CCc3ncnc(-c4ccncc4)c3CC2)ncn1`, the cytotoxicity at 10 µM amounted to 9.85%.

As to `FC1(F)CCNCC12CCN(c1cccnc1)C2` (configuration not stated), the cytotoxicity at 10 µM came to 5.8%.

In the case of `COc1cc2cc(C)c(SCCN3CCCC3)nc2cc1OC`, the cytotoxicity at 10 µM was -7.48%.

With `CN(C)S(=O)(=O)N1CC[C@H]2OCC[C@@]2(COc2cccnc2)C1`, the cytotoxicity at 10 µM was 11.2%.

As for `Cc1ncsc1CN1C[C@@H]2COC[C@]2(C(=O)NCc2ccccn2)C1`, the cytotoxicity at 10 µM is -108%.

As for `COCC(=O)NC1CC2(CCN(CCO)CC2)c2ccccc21` (configuration not stated), the cytotoxicity at 10 µM was -109%.

Regarding `CCCS(=O)(=O)N1CCc2c(COCC)cncc2C1`, the cytotoxicity at 10 µM was 8.76%.

As to `c1ccc(CCNCC2Cn3nncc3CO2)cc1` (configuration not stated), the cytotoxicity at 10 µM worked out at 7.61%.

`O=C([C@H]1CCCO1)N1CC[C@H](O)[C@@H]1Cc1ccncc1`: the cytotoxicity at 10 µM is 6.38%.

`O=C(NC1CC1)C1[C@H]2CN(Cc3ccc(-c4cc[nH]n4)s3)C[C@@H]12` (some centres not stated): the cytotoxicity at 10 µM turned out to be 6.27%.
